# Data from paper PMC3025495 (The lancet oncology, 2010).
# pEC50, pIC50: −log10 of the molar value. Like-named read-outs stand apart in the source and are kept apart here.
# Tests used:
# [1] = tested on: patients; conditions: cited from earlier work; for clinical activity: clinical testing, [24]; for clinical activity / on-target pharmacodynamic effects on platelets: ref [23]; for dose-limiting toxicities: gossypol ref [23], obatoclax ref [24]; for on-target pharmacodynamic effects on platelets: review of toxicities, [25]–[28]
# [2] = tested on: human hematopoietic progenitors: erythroid precursors; test: Methylcellulose-based in vitro colony forming assay, erythroid precursors; type: cell-based; conditions: read-out: IC50, growth inhibition of erythroid precursors
# [3] = tested on: human hematopoietic progenitors: common myeloid precursors; test: Methylcellulose-based in vitro colony forming assay, common myeloid precursors; type: cell-based; conditions: read-out: IC50, growth inhibition of common myeloid precursors
# [4] = tested on: BH3-only proteins; conditions: no reference printed with the sentence; cited from earlier work
# [5] = tested on: CD3+ cells (T-cells); test: Pharmacodynamic effect on circulating CD3+ cells; type: in vivo, human; conditions: after 14 days of drug exposure (day 14 of cycle 1), at least 200 mg
# How it was run: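 Patients with relapsed or refractory lymphoid malignancies took the test compound orally each day. Two schedules were used: days 1–14 of a 21-day cycle, or continuous dosing after a 150 mg lead-in lasting 7–14 days. Circulating CD3+ counts were compared with baseline. The P-value for the change from baseline came from a Sign-test because the data were skewed.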
# [6] = tested on: circulating platelets; test: Pharmacodynamic effect on circulating platelets; type: in vivo, human; conditions: platelet nadir versus navitoclax AUC, n=35 patients
# [7] = tested on: relapsed/refractory lymphoid malignancies; test: Tumor response and survival; type: in vivo, human
# [8] = tested on: animal models; test: Projected effective exposure from animal models; type: in vivo; conditions: based on animal models
# [9] = tested on: patients with relapsed or refractory lymphoid malignancies; conditions: in vivo
# [10] = human, in vivo
# [11] = tested on: hematological cell lines; conditions: in 11 of 23 hematological cell lines, ref [10]; cited from earlier work
# [12] = tested on: murine xenograft model of acute lymphocytic leukemia; conditions: ref [11]; cited from earlier work
# [13] = tested on: xenograft model of mantle cell lymphoma; conditions: ref [11]; cited from earlier work
# [14] = tested on: BCL-XL and BCL-2 over expressing prolymphocytic murine cell lines; conditions: coimmunoprecipitation; ref [11], [27]; cited from earlier work
# [15] = tested on: BCL-2 dependent human small cell lung cancer (SCLC) cell line; conditions: within 2 hours of treatment; ref [11], [27]; cited from earlier work
# [16] = clinical; conditions: human, in vivo
# [17] = tested on: patients with relapsed or refractory lymphoid malignancies; test: Phase 1 dose-escalation study: toxicity and DLT
# [18] = Pharmacokinetic profile in patients
# [19] = Grade 1/2, Continuous (21/21) Schedule MTD 325 mg (N=5)
# [20] = Grade 1/2, Intermittent (14/21) Schedule All Patients (N=38)
# [21] = Grade 3/4, Continuous (21/21) Schedule All Patients (N=17)
# [22] = Grade 3/4, Continuous (21/21) Schedule MTD 325 mg (N=5)
# [23] = Grade 3/4, Intermittent (14/21) Schedule All Patients (N=38)
# [24] = Grade 3/4, Intermittent (14/21) Schedule MTD 315 mg (N=9)
compound,measurement,setting,value
COC1=CC(c2cc3ccccc3[nH]2)=N/C1=C\c1[nH]c(C)cc1C [obatoclax],clinical activity,[1],little to no clinical activity
same,dose-limiting toxicities,[1],Infusion-related somnolence and neurologic symptoms
same,on-target pharmacodynamic effects on platelets,[1],no on-target pharmacodynamic effects on platelets
Cc1cc2c(C(C)C)c(O)c(O)c(C=O)c2c(O)c1-c1c(C)cc2c(C(C)C)c(O)c(O)c(C=O)c2c1O [gossypol],clinical activity,[1],little to no clinical activity
same,dose-limiting toxicities,[1],gastrointestinal side effects
same,on-target pharmacodynamic effects on platelets,[1],no on-target pharmacodynamic effects on platelets
CN(C)CC[C@H](CSc1ccccc1)Nc1ccc(S(=O)(=O)NC(=O)c2ccc(N3CCN(Cc4ccccc4-c4ccc(Cl)cc4)CC3)cc2)cc1[N+](=O)[O-] [ABT-737],pIC50,[2],6.00
same,pIC50,[3],6.05
same,binding affinity relative to previously reported compounds,[4],two to three orders of magnitude greater
CC1(C)CCC(c2ccc(Cl)cc2)=C(CN2CCN(c3ccc(C(=O)NS(=O)(=O)c4ccc(N[C@H](CCN5CCOCC5)CSc5ccccc5)c(S(=O)(=O)C(F)(F)F)c4)cc3)CC2)C1 [Navitoclax],median reduction of circulating CD3+ cells,[5],241 CD3+ cells/µl
same,severity of the platelet nadirs,[6],concentration dependent
same,median PFS,"[7]; 16 patients with follicular lymphoma, IQR 42-92",88 days
same,patients achieving a PR,[7]; CLL/SLL patients with measurable adenopathy,8 of 16
same,PR in NK/T-cell lymphoma,[7]; NK/T-cell lymphoma,single patient
same,median overall survival,[7]; all 20 patients with CLL/SLL,has not been reached
same,median PFS,"[7]; all 20 patients with CLL/SLL, IQR 49-309",246 days
same,reduction in leukemia cells,[7]; all seven patients with CLL,≥ 50%
same,patients with measurable tumor reduction,[7]; follicular lymphoma,6 of 16
same,patients with some tumor reduction,"[7]; patients with evaluable adenopathy, all dose levels",21 of 46
same,"cycles until response, median (range)",[7]; responders across dose levels and tumor types,3.5 (2–10) cycles
same,projected effective exposure (AUC),[8],55000 to 88000 ng·h/mL
same,"All Infections, patients n (%)",[9]; human,14 (82%)
same,"Herpes Zoster, patients n (%)",[9]; human,1 (6%)
same,dose selected for phase II study,[9]; human,325 mg
same,"grade 1/2 fatigue, number of patients",[9]; human,21 patients
same,"grade 3/4 neutropenia, number of patients",[9]; human,17 patients
same,"grade 3/4 thrombocytopenia, number of patients",[9]; human,29 patients
same,recommended phase 2 dose,[9]; human,325 g/day
same,patients who developed respiratory infections and/or bronchitis,[9],Eight
same,patients who withdrew their consent for treatment,[9],6 patients
same,dose levels at which projected effective exposure was achieved,[10],at least 315 mg/day
same,t½,[10]; 315 mg,15·1 ± 3·0 h
same,increase of oral bioavailability by food,[10]; po,approximately 20%
same,CL/F (apparent oral clearance),"[10]; po, 315 mg",4·1 ± 2·1 L/h
same,pEC50,[11],> 6.00
same,tumor response in xenograft,[12],durable and complete tumor regressions
same,effect on cure rate of rituximab plus chemotherapy,[13],significantly improved
same,BIM:BCL-2 family protein interactions,[14],dose-dependent decrease
same,cytochrome c,[15],increase
same,cytosolic BAX,[15],dose-dependent decrease
same,half-life,[16],~17 h
same,"All Infections, patients n (%)",[17]; [19],5 (100%)
same,"Herpes Zoster, patients n (%)",[17]; [19],1 (20%)
same,"All Infections, patients n (%)",[17]; [20],25 (66%)
same,"Herpes Zoster, patients n (%)",[17]; [20],0
same,"All Infections, patients n (%)","[17]; Grade 1/2, Intermittent (14/21) Schedule MTD 315 mg (N=9)",8 (89%)
same,"All Infections, patients n (%)",[17]; [21],0
same,"Herpes Zoster, patients n (%)",[17]; [21],0
same,"All Infections, patients n (%)",[17]; [22],0
same,"Herpes Zoster, patients n (%)",[17]; [22],0
same,"All Infections, patients n (%)",[17]; [23],6 (16%)
same,"Herpes Zoster, patients n (%)",[17]; [23],1 (3%)
same,"All Infections, patients n (%)",[17]; [24],1 (11%)
same,"Herpes Zoster, patients n (%)",[17]; [24],0
same,safe tolerated dose,"[17]; intermittent (14/21) schedule, oral once daily",315 mg
same,patients who required at least one dose reduction,[17]; overall dose levels,11 patients
same,time to peak concentrations (Cmax) post-dose,"[18]; 14/21-day schedule, overall",approximately 9 hours
same,detection in urine (renal elimination),[18]; 24-hour urine collection after dosing on C1 D–3,could not be detected
same,dose dependence of exposure,[18]; between 10 mg and 440 mg,dose-proportional
